# Screening data from PubChem BioAssay.
# Compounds with a hit are over-represented: about 2.8% of the library has one in this group of screens.
# MC4R barr agon: human MC4R agonism via beta-arrestin; hit rate 0.98% among 360,000; U2OS MC4R beta-arrestin complementation, luminescence; percent of melanotan II response, DMSO zero; P32245; AID 540308; activation, % at 8.9 µM;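 active = activation above a per-plate cutoff, the mean activation of sample wells on that plate plus 3 SD, cut at about 8% in these data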
# Target sequence (P32245 whole entry, looked up): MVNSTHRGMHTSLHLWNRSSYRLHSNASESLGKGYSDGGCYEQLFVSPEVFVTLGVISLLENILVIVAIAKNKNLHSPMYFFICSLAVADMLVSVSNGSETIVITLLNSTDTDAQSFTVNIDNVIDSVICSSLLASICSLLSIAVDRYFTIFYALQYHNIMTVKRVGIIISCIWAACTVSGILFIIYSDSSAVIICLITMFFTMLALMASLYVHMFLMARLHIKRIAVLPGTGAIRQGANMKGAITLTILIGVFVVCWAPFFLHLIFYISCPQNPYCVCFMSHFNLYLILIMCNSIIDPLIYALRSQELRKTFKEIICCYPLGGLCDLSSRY
# EBI2 block: blocks human EBI2 receptor beta-arrestin signaling. hit rate 0.81% among 360,000. inhibition, % at 5 µM. P32249. EBI2 beta-arrestin recruitment, luminescence, 7a,25-OHC stimulated; in the data active = inhibition above about 38%;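 also: enzyme fragment complementation signal reports receptor beta-arrestin coupling in cells; 0% = agonist plus DMSO wells and 100% = wells without agonist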
# MC4R antag cAMP: blocks human MC4R cAMP signaling; MC4R-expressing cells, MTII-stimulated cAMP, LANCE TR-FRET; inhibition, % at 6.5 µM; hit rate 0.48% among 360,000; AID 540295;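 active = inhibition above its plate's cutoff, the mean of tested wells on that plate plus 3 SD, cut at about 29% in these data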;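 also: 0% = Melanotan II alone and 100% = Melanotan II plus saturating MCL0020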
#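 Assay system: human MC4R-expressing U2OS cells; reagent: Melanotan II stimulation of cells; dosing: 6.5 µM single dose; timing: compound 30 min, challenge 1 h, detection 1 h; signal: TR-FRET cAMP assay; replicates: one well per compound, no replicates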
# HTR2A ag: activates the mouse 5-HT2A serotonin receptor. P35363. hit rate 0.66% among 360,000. CHO-K1 mHTR2A beta-arrestin complementation, luminescence; percent of 30 µM serotonin response. activation, % at 7.6 µM;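 active = activation above a run cutoff, the mean activation of all tested compounds plus 3 SD, cut at about 14% in these data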;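 also: 0% = plate median of compound wells and 100% = 30 µM serotonin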
# MOR ag counter: activates human mu opioid receptor in HTR2A counterscreen | shares compounds with HTR2A ag | U2OS OPRM1 beta-arrestin PathHunter, luminescence; DMSO 0%, DAMGO 9.3 µM 100% | activation, % at 9.3 µM | hit rate 5.3% among 2,300 | AID 624380;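 active = mean activation above the mean of DMSO-only wells plus 3 SD, cut at about 0.5% in these data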
# m5-HT2A ag conf: mouse HTR2A agonism confirmed; shares compounds with HTR2A ag; hit rate 19% among 2,300; activation, % at 7.6 µM; CHO-K1 PathHunter beta-arrestin recruitment, luminescence; DMSO 0%, 30 µM serotonin 100%;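 active = mean activation across triplicates above the hit threshold derived in the original primary screen, cut at about 15% in these data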
# An asterisk follows results filed as active; . = no result given.
SMILES,MC4R barr agon,EBI2 block,MC4R antag cAMP,HTR2A ag,MOR ag counter,m5-HT2A ag conf
O=c1[nH]c(=S)[nH]c2c1C(c1ccc(F)cc1)OC(CCc1ccccc1)C2 (configuration not stated),.,-8.5,.,-1.6,.,.
CN(C)CCNC(=O)c1cc2ccccc2oc1=O,-0.6,-4.8,4.1,15.6*,-0.5,-2.9
O=C(NCC[C@@H]1CC[C@@H](NS(=O)(=O)c2ccccc2)[C@@H](CO)O1)c1cc(Cl)cc(Cl)c1,.,-8.5,.,3.3,.,.
CCN(Cc1ccccc1)C(=O)Cn1cc(S(=O)(=O)NC)c(S(=O)(=O)NC)c1,-2.3,-4.3,2.6,16.5*,-0.4,-0.2
Cc1ccc(-c2csc(NC(=O)c3cccc(C)c3)c2C(=O)O)cc1,1.1,1.8,25.2,14.9*,-0.5,-1.8
NC(COCc1ccccc1)c1csc(Nc2ccc(C(=O)c3ccccc3)cc2)n1 (configuration not stated),7.8,-10.8,6.3,0.8,.,.
COc1ccc(S(=O)(=O)NCC2CCCN(C(=O)c3cccnc3C)C2)cc1 (configuration not stated),5.0,-4.0,-8.6,15.3*,0.3,2.6
CC(C)C(=O)N1CCC1(C)C(=O)Nc1nc2ccccc2[nH]1 (configuration not stated),-2.0,0.8,-3.5,1.5,.,.
COc1ccc(NC(=O)CC(C)C)c(OC)c1,-0.8,-7.9,2.3,0.9,.,.
Cc1ccc(SCn2nnc3ccccc3c2=O)c(C)c1,1.7,8.7,1.4,24.7*,-0.2,-0.1
CN(CC(=O)Nc1ccc(Cl)cc1)CC(=O)N1CCc2ccccc21,-0.2,-9.9,15.5,16.9*,0.0,2.5
Cc1ccc(-c2cc(-c3ccco3)c3c(N)c(C(=O)NN)oc3n2)cc1,0.2,-0.1,1.7,14.6*,-0.5,0.2
CC(/C=N\N1CCN(Cc2ccc(C)cc2)CC1)=C\c1ccccc1,1.0,0.0,-0.8,-5.0,.,.
O=C(Nc1ccc(CN2CCOCC2)cc1)c1ccc(Cl)cc1,1.2,-6.4,6.7,-3.9,.,.
c1ccc(C(c2ccccn2)c2ccccn2)cc1,-0.8,-6.3,7.8,4.0,.,.
COc1cccc(-n2cc(CNCc3cn(C)nc3-c3ccccc3F)cn2)c1,1.7,3.7,4.8,30.3*,-0.3,97.2*
CN(CC1CCCN(CCc2cccc(C(F)(F)F)c2)C1)C(=O)c1cc2ccccc2o1 (configuration not stated),2.3,13.7,19.1,-13.9,.,.
COc1ccc(NC(=O)CCN2C(=O)c3cccc([N+](=O)[O-])c3C2=O)cc1,-2.6,-10.5,7.8,0.2,.,.
O=[N+]([O-])c1cc2ncccc2c2ncccc12,-2.2,-13.0,-2.4,14.6*,0.1,-4.4
CN(c1ccccc1)S(=O)(=O)c1ccc(NC(=O)CC(=O)c2ccccc2)cc1,2.0,6.4,-0.9,-4.8,.,.
CCCCCCSc1cc(C)nc2ncnn12,2.7,-6.3,16.4,21.0*,0.0,4.4
O=c1oc(CCCO)cc2ccccc12,-1.2,7.0,0.7,0.0,.,.
Cc1cccc(N(C(=O)CNC(=O)c2ccco2)C(C(=O)NC2CCCCC2)c2cccnc2)c1 (configuration not stated),0.7,5.4,2.7,7.2,.,.
C=CCn1c(=O)/c(=C/c2ccc(C)o2)s/c1=C(/C#N)C(=O)c1ccccc1,1.9,-0.1,3.6,14.8*,-0.8,-7.7
CN(C)c1ccc(O)c2c1CC1CC3[C@@H](N(C)C)C(=O)C(C(N)=O)C(=O)[C@]3(O)C(=O)C1C2=O (some centres not stated),0.0,-3.2,5.3,66.5*,-0.3,152.7*
SMILES,MC4R barr agon,EBI2 block,MC4R antag cAMP,HTR2A ag,MOR ag counter,m5-HT2A ag conf
CSc1ccccc1OCc1cc(C(=O)N2CCC[C@H]2C(N)=O)no1,-4.3,0.9,-0.6,14.9*,-0.2,3.1
CC1CCN(S(=O)(=O)c2cc([N+](=O)[O-])ccc2Cl)CC1,-0.2,-8.0,9.5,0.1,.,.
C/C(=C\c1ccccc1)CN1CCN(c2ccccc2)CC1,7.3,-4.5,0.7,18.8*,0.1,41.4*
CCOC(=O)N1CCN(CC(O)COc2ccccc2C(C)C)CC1 (configuration not stated),0.7,-0.1,-3.7,-4.3,.,.
CC(C)(C)c1csc(NC(=O)c2ccccc2O)n1,0.0,5.3,16.5,4.9,.,.
CCc1c(C)nc(N2CCN(c3ccccc3F)CC2)[nH]c1=O,-0.3,-5.3,4.8,19.7*,0.9*,4.3
Cc1ccc(OCCC(=O)OCC(=O)Nc2ccc(F)cc2)cc1,-1.9,-1.2,-2.7,-1.9,.,.
N#Cc1cc(Sc2ccccn2)c([N+](=O)[O-])cc1C#N,1.2,5.4,-5.5,17.3*,0.1,-2.6
CC1CCCCN1CCCNC(=O)c1ccc2nc(N3CCCCC3)sc2c1 (configuration not stated),-2.0,-11.4,4.6,17.4*,-0.7,-5.5
CC1CCCCC1NC(=O)CN1c2cccc3cccc(c23)S1(=O)=O (configuration not stated),-3.5,9.7,-4.5,3.9,.,.
Cc1ccc(S(=O)(=O)N2CC=C(C(=O)NCc3ccc(F)cc3)CC2)cc1,-1.9,11.8,0.3,5.1,.,.
CCC(=O)NCc1csc(-c2cccs2)n1,-0.9,-13.1,1.1,38.6*,-0.6,-1.9
Fc1ccccc1N1CCN(Cc2cnc(Cl)s2)CC1,-1.1,-1.5,20.9,3.4,.,.
Cc1cccc(C)c1NC(=O)CN1C(=O)C2CC=CCC2C1=O (configuration not stated),-3.1,-3.7,-2.6,-2.4,.,.
c1ccc2c(c1)[nH]c1c(N3CCSCC3)ncnc12,-1.0,3.7,4.7,15.0*,-0.1,-1.8
Clc1ccc(Sc2oc(/C=N/n3cnnc3)cc2Br)cc1,-0.2,-4.7,-0.9,2.1,.,.
COc1cc(NC(=O)Nc2nnc([C@H]3C[C@H](O)[C@@H](CO)O3)s2)cc(OC)c1,-1.2,1.4,1.6,-3.8,.,.
Cc1ccc(Oc2ccc(NS(=O)(=O)c3cccc(C(=O)O)c3)cc2)cc1,-1.9,-6.1,4.9,15.4*,-0.4,-1.9
O=C1c2ccccc2C(=O)N1CCc1c[nH]c2ccc(O)cc12,3.7,-1.0,21.2,17.8*,-0.5,-4.8
Cc1ccccc1NC(=S)NC(NC(=O)c1ccco1)C(Cl)(Cl)Cl (configuration not stated),-1.0,-1.2,3.7,16.8*,-0.6,-5.6
COC(=O)NCCc1cc(OC)c(OC)cc1S(=O)(=O)N1CC(=O)Nc2ccccc21,0.6,-2.2,12.7,15.1*,-0.5,-0.8
